{
  "source": "ChEMBL document CHEMBL2062459",
  "about": "“Type 1 Phototherapeutic Agents. 2. Cancer Cell Viability and ESR Studies of Tricyclic Diarylamines” (ACS Med Chem Lett, 2012)",
  "tested_on": "U-937",
  "assay": "Cytotoxicity in UV-irradiated human U937 cells exposed to photosensitizer for 2 hrs before irradiation for 20 mins by WST-1 assay",
  "format": "functional, cell-based",
  "settings": "U-937, light or radiation study",
  "procedure,_shortened": "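Compounds were made up as 8 mM DMSO stocks and diluted into culture medium so that final DMSO on cells stayed below 0.5%. Cells were tested across a concentration range both in the dark and with light exposure. Values are the average of at least three independent runs.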",
  "data": [
    {"smiles": "c1ccc(C2c3ccccc3Nc3ccccc32)cc1", "values": [
      {"measurement": "IC50", "result": 0.17, "unit": "µM"}
    ]},
    {"smiles": "c1ccc2c(c1)Cc1ccccc1N2", "note": "[ACRIDAN]", "values": [
      {"measurement": "IC50", "result": 0.68, "unit": "µM"}
    ]},
    {"smiles": "c1ccc2c(c1)Nc1ccccc1S2", "note": "[PHENOTHIAZINE]", "values": [
      {"measurement": "IC50", "result": 1.39, "unit": "µM"}
    ]},
    {"smiles": "c1ccc2c(c1)Nc1ccccc1O2", "note": "[PHENOXAZINE]", "values": [
      {"measurement": "IC50", "result": 14.5, "unit": "µM"}
    ]},
    {"smiles": "c1ccc2c(c1)[nH]c1ccccc12", "note": "[CARBAZOLE]", "values": [
      {"measurement": "IC50", "result": 5.56, "unit": "µM"}
    ]},
    {"smiles": "C1=Cc2ccccc2Nc2ccccc21", "note": "[IMINOSTILBENE]", "values": [
      {"measurement": "IC50", "result": 2.58, "unit": "µM"}
    ]}
  ]
}
